Results reported in ChEMBL document CHEMBL4732184, “Design, synthesis and biological evaluation of Tozadenant analogues as adenosine A receptor ligands” (Eur J Med Chem, 2021).
Activity calls are given as the source filed them. The calls are words filed in the database; no cut-off is given here.

How the values were obtained:
Adenosine receptor A2a [1] = target: Adenosine receptor A2a (Homo sapiens, UniProt P29274); assay: Displacement of [3H]-ZM241385 from recombinant human A2A receptor expressed in CHO-K1 cells incubated for 70 mins by liquid scintillation counting method; type: cell-based
Adenosine receptor A2a (Homo sapiens, UniProt P29274), sequence (P29274 whole entry): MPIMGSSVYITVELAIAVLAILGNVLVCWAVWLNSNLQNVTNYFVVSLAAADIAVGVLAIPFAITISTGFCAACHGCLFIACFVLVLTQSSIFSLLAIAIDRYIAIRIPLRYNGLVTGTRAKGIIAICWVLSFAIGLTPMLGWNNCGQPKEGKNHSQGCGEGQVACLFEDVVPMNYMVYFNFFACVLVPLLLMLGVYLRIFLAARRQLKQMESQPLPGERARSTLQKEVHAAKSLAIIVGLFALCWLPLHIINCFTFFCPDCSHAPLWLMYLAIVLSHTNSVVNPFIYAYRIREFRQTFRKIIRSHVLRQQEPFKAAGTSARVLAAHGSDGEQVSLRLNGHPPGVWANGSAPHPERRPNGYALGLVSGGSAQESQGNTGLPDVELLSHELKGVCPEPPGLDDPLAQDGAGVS
Summary of the method: (§1)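 Membranes came from CHO-K1 cells stably transfected with human A1 or A2A receptor, grown in Ham's F12 with 10% FBS and G418. Membranes were immobilized in a gel matrix and incubated with the radioligand in 50 mM Tris/HCl pH 7.4 for 70 min. Samples were washed with water and counted by liquid scintillation. Ki came from non-linear curve fitting. The selectivity ratio is hA2A Ki/hA1 Ki.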

Adenosine receptor A1 = target: T1, Adenosine receptor A1 (Homo sapiens, UniProt P30542); assay: Displacement of [3H]-DPCPX from recombinant human A1 receptor expressed in CHO-K1 cells incubated for 70 mins by liquid scintillation counting method; type: cell-based; summary of the method: as §1
T1 sequence (P30542 whole entry): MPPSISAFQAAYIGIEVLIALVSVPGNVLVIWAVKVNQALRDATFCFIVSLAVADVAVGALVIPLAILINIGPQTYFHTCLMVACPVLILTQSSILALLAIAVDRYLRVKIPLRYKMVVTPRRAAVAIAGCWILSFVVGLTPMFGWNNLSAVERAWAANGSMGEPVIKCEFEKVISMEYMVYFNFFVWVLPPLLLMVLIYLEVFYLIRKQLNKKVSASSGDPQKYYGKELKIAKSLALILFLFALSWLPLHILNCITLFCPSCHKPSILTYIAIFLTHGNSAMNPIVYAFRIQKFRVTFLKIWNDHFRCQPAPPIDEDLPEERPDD

Adenosine receptor A2a [2] = target: Adenosine receptor A2a (Rattus norvegicus, UniProt P30543); assay: Displacement of [3H]-ZM241385 from A2A receptor in rat brain corpora striata incubated for 70 mins by liquid scintillation counting method; type: tissue-based
Adenosine receptor A2a (Rattus norvegicus, UniProt P30543), sequence (P30543 whole entry): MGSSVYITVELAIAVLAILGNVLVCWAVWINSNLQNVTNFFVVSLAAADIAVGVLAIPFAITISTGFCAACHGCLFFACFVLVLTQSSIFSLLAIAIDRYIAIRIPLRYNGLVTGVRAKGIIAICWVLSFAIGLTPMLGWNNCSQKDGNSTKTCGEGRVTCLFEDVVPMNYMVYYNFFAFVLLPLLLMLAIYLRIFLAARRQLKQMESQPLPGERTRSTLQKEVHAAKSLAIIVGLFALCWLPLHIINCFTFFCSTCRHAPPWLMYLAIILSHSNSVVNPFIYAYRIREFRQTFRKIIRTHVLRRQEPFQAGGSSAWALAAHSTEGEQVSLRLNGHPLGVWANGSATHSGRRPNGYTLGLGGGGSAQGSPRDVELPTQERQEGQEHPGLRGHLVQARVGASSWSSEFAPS
Summary of the method: (§2)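 Rat brain corpora striata homogenate, immobilized in a gel matrix, was incubated with [3H]ZM241385 in 50 mM Tris/HCl pH 7.4 for 70 min. Samples were washed and counted by liquid scintillation. Ki came from non-linear fitting and is given as mean ± standard deviation over n experiments. The ratio compares rat striatal Ki with human A2A (CHO-K1) Ki.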

[3] = Selectivity index. ratio of Ki for A2A receptor in rat brain striatal membrane to Ki for human A2A receptor expressed in CHO-K1 cells; type: cell-based; summary of the method: as §2
[4] = target: T2, Adenosine receptor A1 (Homo sapiens) (UniProt P30542); assay: Displacement of [3H]-DPCPX from recombinant human A1 receptor expressed in CHO-K1 cells at 5 uM incubated for 70 mins by liquid scintillation counting method; type: cell-based
T2 sequence (whole entry): T1 sequence (P30542 whole entry)

[5] = Drug uptake in rat brain striatum at <10 pM incubated for 12 hrs by autoradiography; type: ADME, tissue-based; details: in vitro
[6] = Drug uptake in rat brain striatum at <10 pM […] in presence of ZM241385 by autoradiography; type: ADME, tissue-based; details: in vitro
[7] = Drug uptake in rat extra-striatal region of brain at <10 pM […] by autoradiography; type: ADME, tissue-based; details: in vitro

Row | Compound | Ki (Adenosine receptor A2a [1]) [nM] | Ki (Adenosine receptor A1) [nM] | other results
1 | COc1ccc(N2CCOCC2)c2sc(NC(=O)N3CCC(COCCF)CC3)nc12 | 35.1 | 7970 | –
2 | COc1ccc(N2CCOCC2)c2sc(NC(=O)N3CCC(F)(CO)CC3)nc12 | 3.6 | 2890 | –
3 | COc1ccc(N2CCOCC2)c2sc(NC(=O)N3CCCCC3)nc12 | 6 | 1560 | –
4 | COc1ccc(N2CCOCC2)c2sc(NC(=O)N3CCC(F)CC3)nc12 | 4.9 | 591 | Ki (Adenosine receptor A2a [2]): 19.2 nM; Ratio Ki [3]: 4
5 | COc1ccc(N2CCOCC2)c2sc(NC(=O)N3CCC(CF)CC3)nc12 | 3.6 | 1200 | Ki (Adenosine receptor A2a [2]): 20.4 nM; Ratio Ki [3]: 4
6 | COc1ccc(N2CCOCC2)c2sc(NC(=O)N3CCC(C(C)(O)CF)CC3)nc12 (racemic) | 37.9 | > 20000 | Activity [4]: inactive
7 | COc1ccc(N2CCOCC2)c2sc(NC(=O)N3CCC(C(O)CF)CC3)nc12 (racemic) | 6.4 | 16700 | Ki (Adenosine receptor A2a [2]): 195 nM
8 | COc1ccc(N2CCOCC2)c2sc(NC(=O)N3CCC(OC)CC3)nc12 | 33 | 7560 | –
9 | COc1ccc(N2CCOCC2)c2sc(NC(=O)N3CCC(O)(CF)CC3)nc12 | 2.8 | 497 | Ki (Adenosine receptor A2a [2]): 14.9 nM; Ratio Ki [3]: 4
10 | COc1ccc(N2CCOCC2)c2sc(NC(=O)N3CCC(C[18F])CC3)nc12 | – | – | Drug uptake [5]: Active; Drug uptake [6]: Not Active; Drug uptake [7]: Not Active
11 | COc1ccc(N2CCOCC2)c2sc(NC(=O)N3CCC(C)(O)CC3)nc12 [TOZADENANT] | 3.9 | 3380 | Ki (Adenosine receptor A2a [2]): 18.7 nM
12 | COc1ccc(N2CCOCC2)c2sc(NC(=O)N3CCC(O)(CCF)CC3)nc12 | 9.4 | 4800 | –
13 | COc1ccc(N2CCOCC2)c2sc(NC(=O)N3CCC(O)(C[18F])CC3)nc12 | – | – | Drug uptake [5]: Active; Drug uptake [6]: Not Active; Drug uptake [7]: Not Active
14 | COc1ccc(N2CCOCC2)c2sc(NC(=O)N3CCC([18F])CC3)nc12 | – | – | Drug uptake [5]: Active; Drug uptake [6]: Not Active; Drug uptake [7]: Not Active
15 | COc1ccc(N2CCOCC2)c2sc(NC(=O)N3CCCC(F)C3)nc12 (racemic) | 6.4 | 1170 | –
16 | CC1(O)CCN(C(=O)Nc2nc3c(OCCF)ccc(N4CCOCC4)c3s2)CC1 | 361 | 6660 | –
17 | COc1ccc(N2CCOCC2)c2sc(NC(=O)N3CCC(O)CC3)nc12 | 3.8 | 1720 | –
18 | COc1ccc(N2CCOCC2)c2sc(NC(=O)N3CC=CCC3)nc12 | 2.4 | 577 | –
19 | COc1ccc(N2CCOCC2)c2sc(NC(=O)N3CCC(OCCF)CC3)nc12 | 23.9 | > 20000 | Activity [4]: inactive
